Consider 6 compounds from ChEMBL document CHEMBL1135521 (J Med Chem, 2002).

SMILES strings stand for the structures. A value given as a limit tells only on which side of the number the result lay.

Data set [1] has as its target Human immunodeficiency virus type 1 protease (Human immunodeficiency virus 1, UniProt Q72874). Put plainly: Concentration required to inhibit HIV-1 protease cleavage by 50%.
Data set [2] can be described thus: Concentration required to cause 50% death of uninfected MT-4 cells. It is filed as ADME, cell-based, MT4. As to conditions: human.
The test system of the next data set is MT4. Put plainly: Concentration required to inhibit syncytia formation by 50% on MT-4 cells. As to conditions: Homo sapiens. It is filed as functional, cell-based. A digest of the protocol: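 HIV-infected MT4 cell cultures were scored by observing the virus's fusogenic effect, that is, syncytium formation. EC50 is the concentration that halves syncytium formation, and compounds were tested up to 50 µM.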

Data set [3] can be described thus: Selectivity index, expressed as the ratio of CC50 and EC50. As to conditions: read-out: SI. An outline of the steps: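 Ratio of CC50 to EC50 in HIV-infected MT4 cell cultures. The antiviral EC50 comes from inhibition of virus-induced syncytium formation (the fusogenic effect), scored by observing the cultures.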

In turn, `CC(C)CN(C[C@H](O)[C@@H](NC(=O)O[C@@H]1CCOC1)Sc1ccccc1)S(=O)(=O)c1ccc(N)cc1` displayed an IC50 in data set [1] of 12.5 µM. Also, the CC50 in data set [2] is above 50 µM. In the data set on MT4, the EC50 was above 50 µM.
Compound `CC(C)CN(C[C@@H](O)[C@@H](NC(=O)O[C@@H]1CCOC1)Sc1ccccc1)S(=O)(=O)c1ccc(N)cc1` came in with an IC50 in data set [1] of 16.7 µM. Also, in data set [2], the CC50 was above 50 µM. In the data set with MT4, this compound had an EC50 above 50 µM.
The compound `CC(C)CN(C[C@@H](O)[C@H](NC(=O)O[C@@H]1CCOC1)Sc1ccccc1)S(=O)(=O)c1ccc(N)cc1` gave a half-maximal inhibitory concentration (IC50) in data set [1] of 1.4 µM. The CC50 in data set [2] is above 50 µM. In the data set with MT4, the EC50 is above 50 µM.
Regarding `CC(C)CN(C[C@@H](O)[C@H](Cc1ccccc1)NC(=O)O[C@H]1CCOC1)S(=O)(=O)c1ccc(N)cc1`, in data set [2], the CC50 is above 50 µM. In the data set on MT4, this compound yielded an EC50 of 0.01 µM.
`CC(C)CN(C[C@H](O)[C@H](NC(=O)O[C@@H]1CCOC1)Sc1ccccc1)S(=O)(=O)c1ccc(N)cc1` came in with an IC50 in data set [1] of 11.6 µM. The CC50 in data set [2] is above 50 µM. In the data set on MT4, this compound yielded an EC50 above 50 µM.
In the case of `CC(C)CN(CC(O)C(NC(=O)O[C@H]1CCOC1)Sc1ccccc1)S(=O)(=O)c1ccc(N)cc1` (some centres not stated), the selectivity ratio in data set [3] is above 1. The compound further yielded a CC50 in data set [2] above 50 µM. Further, the midpoint of the response in the data set with MT4, the EC50, lay at 50 µM.
